What all share (format): protein assay
Substrate in data set [1]: O=[N+]([O-])c1ccc(O[C@H]2O[C@H](CO)[C@@H](O)[C@H](O)[C@@H]2O)cc1
Briefly: (§1) Ratio of Kcat to Km for Bacteroides thetaiotaomicron GH92 alpha-mannosidase GH92 alpha-mannosidase 4093 assessed as mannose release after 16 hrs by HPLC.

Substrate in data set [2]: OC[C@H]1O[C@H](O[C@H]2[C@H](O)[C@H](O)[C@@H](O)O[C@@H]2CO)[C@@H](O)[C@@H](O)[C@@H]1O
The data set is described as §1.

Substrate in data set [3]: O=[N+]([O-])c1ccc(O[C@H]2O[C@H](CO)[C@@H](O)[C@H](O)[C@@H]2O)cc1
Briefly: (§2) Activity of Bacteroides thetaiotaomicron GH92 alpha-mannosidase GH92 alpha-mannosidase 4093 assessed as mannose release after 16 hrs by HPLC. In a few lines:
(§3)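 Yeast mannan or ovalbumin (mostly high-mannose N-glycans) at 1 mg ml−1 was incubated with recombinant IMAC-purified enzyme from E. coli. The methods give enzyme at 2 μM and the table footnote gives 1 μM. Buffer was 100 mM sodium HEPES pH 7.0 with 1 mg ml−1 BSA and 2 mM CaCl2. Aliquots were taken at 1 and 16 h and boiled 10 min. Mannose was measured by HPLC and scored by signal: >500 nC +++, 200–500 ++, <200 +.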

Substrate in data set [4]: OC[C@H]1O[C@H](O[C@H]2[C@H](O)[C@H](O)[C@@H](O)O[C@@H]2CO)[C@@H](O)[C@@H](O)[C@@H]1O
The description is as §2. In a few lines:
as §3

Substrate in data set [5]: O=[N+]([O-])c1ccc(O[C@H]2O[C@H](CO)[C@@H](O)[C@H](O)[C@@H]2O)cc1
The data set can be described thus: Ratio of Kcat to Km for Bacteroides thetaiotaomicron GH92 alpha-mannosidase GH92 alpha-mannosidase 4073 assessed as mannose release after 16 hrs by HPLC.

Substrate in data set [6]: O=[N+]([O-])c1ccc(O[C@H]2O[C@H](CO)[C@@H](O)[C@H](O)[C@@H]2O)cc1
Briefly: (§4) Activity of Bacteroides thetaiotaomicron GH92 alpha-mannosidase GH92 alpha-mannosidase 4073 assessed as mannose release after 16 hrs by HPLC. A digest of the protocol:
as §3

Substrate in data set [7]: OC[C@H]1O[C@H](O[C@H]2[C@H](O)[C@H](O)[C@@H](O)O[C@@H]2CO)[C@@H](O)[C@@H](O)[C@@H]1O
The data set is described as §4. In a few lines: as §3

Substrate in data set [8]: O=[N+]([O-])c1ccc(O[C@H]2O[C@H](CO)[C@@H](O)[C@H](O)[C@@H]2O)cc1
Briefly: (§5) Ratio of Kcat to Km for Bacteroides thetaiotaomicron GH92 alpha-mannosidase GH92 alpha-mannosidase 3530 assessed as mannose release after 16 hrs by HPLC.

Substrate in data set [9]: OC[C@H]1O[C@H](O[C@H]2[C@H](O)[C@H](O)[C@@H](O)O[C@@H]2CO)[C@@H](O)[C@@H](O)[C@@H]1O
The description is as §5.

Substrate in data set [10]: O=[N+]([O-])c1ccc(O[C@H]2O[C@H](CO)[C@@H](O)[C@H](O)[C@@H]2O)cc1
The data set can be described thus: (§6) Activity of Bacteroides thetaiotaomicron GH92 alpha-mannosidase GH92 alpha-mannosidase 3530 assessed as mannose release after 16 hrs by HPLC.

Substrate in data set [11]: OC[C@H]1O[C@H](O[C@H]2[C@H](O)[C@H](O)[C@@H](O)O[C@@H]2CO)[C@@H](O)[C@@H](O)[C@@H]1O
The description is as §6.

Substrate in data set [12]: O=[N+]([O-])c1ccc(O[C@H]2O[C@H](CO)[C@@H](O)[C@H](O)[C@@H]2O)cc1
Briefly: (§7) Ratio of Kcat to Km for Bacteroides thetaiotaomicron GH92 alpha-mannosidase GH92 alpha-mannosidase 3994 assessed as mannose release after 16 hrs by HPLC.

Substrate in data set [13]: OC[C@H]1O[C@H](O[C@H]2[C@H](O)[C@H](O)[C@@H](O)O[C@@H]2CO)[C@@H](O)[C@@H](O)[C@@H]1O
The data set is described as §7.

Substrate in data set [14]: O=[N+]([O-])c1ccc(O[C@H]2O[C@H](CO)[C@@H](O)[C@H](O)[C@@H]2O)cc1
The data set can be described thus: Activity of Bacteroides thetaiotaomicron GH92 alpha-mannosidase GH92 alpha-mannosidase 3994 assessed as mannose release after 16 hrs by HPLC.

Substrate in data set [15]: O=[N+]([O-])c1ccc(O[C@H]2O[C@H](CO)[C@@H](O)[C@H](O)[C@@H]2O)cc1
Briefly: (§8) Ratio of Kcat to Km for Bacteroides thetaiotaomicron GH92 alpha-mannosidase GH92 alpha-mannosidase 4092 assessed as mannose release after 16 hrs by HPLC.

Substrate in data set [16]: OC[C@H]1O[C@H](O[C@H]2[C@@H](O)[C@H](O)[C@@H](CO)O[C@@H]2O)[C@@H](O)[C@@H](O)[C@@H]1O
Described as §8.

Substrate in data set [17]: OC[C@H]1O[C@H](O[C@H]2[C@@H](O)[C@H](O)[C@@H](CO)O[C@@H]2O)[C@@H](O)[C@@H](O)[C@@H]1O
The data set can be described thus: Activity of Bacteroides thetaiotaomicron GH92 alpha-mannosidase GH92 alpha-mannosidase 4092 assessed as mannose release after 16 hrs by HPLC. A digest of the protocol:
as §3

B1: Alpha-1,2-mannosidase family protein (BT_4093) (Bacteroides thetaiotaomicron), Q8A0C8 (protein)
chain: MKHKFLFILLFSLVLEGMVTTQAVAGDYVHQVNTLIGTKGTGLTSGYLYPGATYPYGMVQFTPSYFSKRSGFVINQLSGGGCEHMGNFPTFPVKGKLKMSPDNILNYRINVSEEKGHAGYYEAMVQEDIKAKLTVTERTGMASYEYPADQQYGTIIIGGGISATPIEQAAIVITAPNKCEGYAEGGNFCGLRTPYKVYFVAEFDTDAFETGTWKREELMPNTTFAEGEYSGVYFTFDVNKKKNIQYKIGVSYVSVENARENLKAENAEWDFQKIQNQAEAKWNHYLGMIEVEGTNPDRTTQFYTHLYRSFIHPNVCSDVNGEYMGADFRVHKSRSKHYTSFSNWDTYRTQIQLLSMLDPEVASDIVISHQLFAEQSGGSFPRWVMANIETGVMQGDPTPILIANAYAFGARNYDPKPIFKIMRKGAEEPGSKSQDVETRPGLKQYLDKGYYNASIQLEYTSADFAIGQFALHAVGDEFASWRYFHFARSWKNLYNSDTGWLQSRNPDGSWKSLGEDFRESTYKNYFWMVPYDIAGLVEIIGGKEKAEKRLDEFFTRLDAGYNDAWFASGNEPSFHIPWIYNWIGRPYKTQEIINRVLNEQYSSKIDGLPGNDDLGTMGAWYVFACIGLYPEIPGVGGFTVNTPIFSSVKVHLKKGDIVIKGGSEKDIYIKSMKLNGKSYESTWIDWDQLNSGATIEYRTSGKPDMKWGAKVVPPSFP
The kcat/Km is the second-order rate constant that governs catalysis at low substrate concentration. For orientation: Km means the concentration of substrate that gives half-maximal velocity. Usually kcat stands for the maximal rate divided by the concentration of active sites. With B1, the kcat/Km in data set [1] is 9.08 M⁻¹ s⁻¹; in [2] it was 38.3 M⁻¹ s⁻¹. Further, the Km came out at 1300 µM in data set [3] and 35000 µM in data set [4]. For the same protein, the turnover number (kcat) in [3] worked out at 0.0112 s⁻¹; in data set [4], 1.33 s⁻¹.

B2: Alpha-1,2-mannosidase, putative (BT_4073) (Bacteroides thetaiotaomicron), Q8A0E8 (protein)
chain: MYKASANILIACSFLWLTACSSAGVVTEDLIPTDYVNPFIGASTSVGAAGVYHGLGKTFPGATTPYGMVQVSPNTITGGDNSSGYSDEHKTIEGFAFTQMSGVGWFGDLGNFLVMPTTGELQKIAGKEDGSIKGYRSSYDKATETAKAGYYSVELTDYKIKVESSATPHCGILQFTFPSNEQSRIQIDLARRVGGTSTSQYVKVLDDYTIQGWMKCTPDGGGWGNGEGNSDYTVYYYAQFSKPLSNYGFWSADIPDEWVRKRDEVVSIPYLTRISQAPVIKDKKELEGKHLGFFTEFPTKEGEQVEMKVGISFVDMEGAANNFKQEIASKNFAQVKQEASDLWNKELSRIRISGGTDDEKTVFYTSLYHTMIDPRIYTDVDGRYIGGDKKVHEQDGTFTKRTIFSGWDVFRSQFPLQAMINPRLVSDALNSLITMADQSRREYYERWELLNSYSGCMIGNPALSVLADAYMKGIRTYDVEKAYQYAVNTSAKFGNDSLGYTPEPLSISYTLEYAYADWCVAQLAKALGKEEDAKRFYEKGQAYRNMFDAEKGWFRPRNADGSWKAWPENALTEEWYGCIESNAYQQGWFVPHDVPGMVELMGGKEEVIANLTNLFDHTPSDMLWNDYYNHANEPVHFVPFLFNQLDVPWYTQKWTRYICKNAYANKVEGIVGNEDVGQMSAWYILAASGIHPSCPGNTRMEITSPVFDKVEFNLDSKYHQGKVFTIIAHNNNTNNLYIQKALLNGKEYNKCYLDFAEIAAGGTLELFMGDKPNTEWGVLSNI
As to B2, the specificity constant (kcat/Km) in data set [5] came out at 2.33 M⁻¹ s⁻¹. Also, in data set [6], the Michaelis-Menten constant (Km) came out at 1800 µM and the catalytic constant (kcat) stood at 0.0045 s⁻¹. Also, in [7], the Km was 270 µM.

B3: Alpha-1,2-mannosidase (BT_3530) (Bacteroides thetaiotaomicron), Q8A1X8 (protein)
chain: MTPSVAQNTKYVNLFIGTSGDNGQVAPGAAAPFGMVCVCPDNDPRSHAGYDYAVTKVSGISVNRLSGVGCSGGGGNLRIRPVAPSQELHIKKSREKATPGYYSTAFTNGIKTELTATNAMAVERYKFPRSLSAALWIDFASTFEDVATCHYKRISETCIEGYVQAKNVCGHGCYKLYFSLNTSQPFQLEEQKETTACLTFGKKVRSVEVRIGLSALSSELASWECARWEKMDFEDVKSRTADQWEKQLSAIDVKGGKKDDRVIFYTSLYRTYLSPADVSSPDGAYLGTDGKVYISEDFRYYSNWSLWDTFRTKFPLLVLTEPAKMRDMATSLIHLYATGKKDWSTGFESTPTVRTEHAVILLLDAYRKGITNLDFRKGYAGMKQEMERLPMRSPDQKMESAYDLWAMAKIAEIIGEKADSEQYRQRSVSLFEETWKKEFMNVTPAFEVMKNNGLYQGTRWQYRWAAPQYIDKMIEWVGQDSLRLQLTYFFDHHLYNQGNEPDIHVPYLFNRLGAPEKTQQIVRSLMTEPMIHKYGGNSEFKTPYLGKAFKNAPEGYSPEMDEDDGTMSAWYVFGAMGFYPLLVGDEYYDLTSPLFDRVLLRLTNGNVLTIQTEGRKKKDAPIKSIHFNGKKIADYRISHNELIKGGELIYNYK
With B3, the kcat/Km entry in [8] was “Not Active”; in data set [9], 1.58 M⁻¹ s⁻¹. Further, the results for the Km result in [10] and in [11] were “Not Active” and 610 µM, respectively. The figures for the kcat entry in data set [10] and in data set [11] were “Not Active” and 0.001 s⁻¹, respectively.

B4: Alpha-1,2-mannosidase (BT_3994) (Bacteroides thetaiotaomicron), Q8A0M7 (protein)
chain: MKTPIYLLLIVCIFASCNTKQTQAEIDYTSYVNPFIGTDFTGNTYPGAQAPFGMVQLSPDNGLPGWDRISGYFYPDSTIAGFSHTHLSGTGAGDLYDISFMPVTLPYKEAEAPLGIYSKFSHDEESAYAGYYQVRLKDYHINVELTATERCGIQRYTFPKAEAAIFLNLKKAMNWDFTNDSHIEVVDSVTIQGYRYSDGWARDQRIYFRTRFSKPFDKVELDTTAIIKDKQHIGTAVIARFDFHTEEGEQILVNTAISGVSMEGAAKNLQAEVPENDFDKYLAETKANWNRQLGKIEVEGDNQDDKVNFYTALYHSMIAPTIYSDVDGAYYGPDKKVHQSDGWVNYSTFSLWDTYRAAHPLFTYTEPERVNDMVKSFIAFFEQNGRLPVWNFYGSETDMMIGYHAVPVIVDAYLKGIGNFDAEKALAACVATANLDNYRGIGLYKQLGYIPYNVTDHYNAENWSLSKTLEYAFDDYCIAEMANKMGKKEIADEFYKRSQNYKNVYNPATSFMQPRDDKGNFIKDFKADEYTPHICESNGWQYFWSVQHDIDGLIDLTGGKNRFAEKLDSMFTYHPAADEELPIFSTGMIGQYAHGNEPSHHVIYLFNAVGQQNLTQKYVAKVMNELYKNEPAGLCGNEDCGQMSAWYVFSAMGFYPVNPVSGKYEIGTPLFPEMKLHLANGKTFTVLAPKVSKENIYIQSIKVDGQPYNKTYLTHEQIMSGTTVEFEMGNTPLVEVEFEEQTQ
With B4, the catalytic efficiency (kcat/Km) in data set [12] came out at 433 M⁻¹ s⁻¹. Moreover, in data set [13], the catalytic efficiency (kcat/Km) is 0.0833 M⁻¹ s⁻¹. Also, in data set [14], the Km was 3700 µM and the kcat stood at 1.57 s⁻¹.

B5: Alpha-1,2-mannosidase (BT_4092) (Bacteroides thetaiotaomicron), Q8A0C9 (protein)
chain: MKKLVYLIIFFLYSTVMNAQLKDLVQYVNTLQGTDSNFGLSYGNTYPTTGMPYGMHMWSAQTGKNGDGFKYMYAVDKIRAFSQSHQCSPWVSDYAVYSFMPMVGELVVNQDARATKFSHDNEIAKPHYYKVTFDNGITTEMAPTTRGVHLRFSYPTTGDAYLVLDGYTDMSEIKIDPAKRQISGWVNNQRFVNDSKSFRNYFVVQFDKPFEDYGVWENQKDEVFPQKLDGAGKGYGAFIKFKKGSKVQAKAASSYISAEQALITLNKELGKDKNLEVTKARGQKTWNEVLNRIVVEGCTDEQMKTFYSCLFRANLFSRKFYERKENGEPYYYSPYNGKIYDGYMYTDNGFWDTFRSQFPLTNILHPTMQGRYMNALLAAQEQCGWLPSWSSPGETGGMLGNHSISLLADAWAKGIRDFDPEKALKAYAHEAMNKGPWGGANGRGFWKEYFQLGYVPYPESMGSSAQTMEYAYDDFCGYQLAKMVGNKHYQEVFARQMYNYKNVFDKSIGFMRGKGVDGKWQEPFDPLEWGGPFCEGNAWHYTWSVFHDVQGLIDLFGSDEKFTTKIDSVFTIPNIIKPGTYGGVIHEMKEMELANMGQYAHGNQPIQHMPYLYCYAGQPWKTQYWVRQIVERLYNSTEKGYPGDEDQGGMSSWYILSSLGIYAVCPGTDEYVIGSPLFKKATITMENGNKFVIEAPENSKENLYIQSATLNGRLLDKNYIHYDDIAEGGVLKFEMGSQPNKERCTSKYAAPFSLSKE
Turning to B5, the kcat/Km in data set [15] was found to be 1.12 M⁻¹ s⁻¹. In data set [16], the kcat/Km is 900 M⁻¹ s⁻¹. Further, in data set [17], the Km is 2000 µM and the kcat turned out to be 1.83 s⁻¹.

(Values after ChEMBL document CHEMBL1250451, “Mechanistic insights into a Ca2+-dependent family of alpha-mannosidases in a human gut symbiont” (Nat Chem Biol, 2010).)
